Assay results from ChEMBL document CHEMBL4020727, “Synthesis and biological evaluation of largazole zinc-binding group analogs” (Bioorg Med Chem, 2017).
pIC50: −log10 of the molar value.

Columns and labels:
HCT-116 = assay: Cytotoxicity against human HCT116 cells assessed as reduction in cell viability after 48 hrs by MTT assay; type: functional, cell-based; settings: HCT-116, 48 h
Outline: (§1)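 Cells grown in DMEM with 10% FBS, 37 °C, 5% CO2; 1 × 10^4 cells per well plated and left 24 h, then exposed to a range of compound concentrations or vehicle (1% EtOH) for 48 h. Viability read by MTT.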

Histone deacetylase 2 = Histone deacetylase 2 (Homo sapiens, UniProt Q92769); assay: Inhibition of full length C-terminal FLAG-tagged human HDAC2 expressed in baculovirus infected Sf9 insect cells using BPS HDAC substrate 3 after 30 mins by fluorescence assay
Chain of Histone deacetylase 2 (Q92769 whole entry): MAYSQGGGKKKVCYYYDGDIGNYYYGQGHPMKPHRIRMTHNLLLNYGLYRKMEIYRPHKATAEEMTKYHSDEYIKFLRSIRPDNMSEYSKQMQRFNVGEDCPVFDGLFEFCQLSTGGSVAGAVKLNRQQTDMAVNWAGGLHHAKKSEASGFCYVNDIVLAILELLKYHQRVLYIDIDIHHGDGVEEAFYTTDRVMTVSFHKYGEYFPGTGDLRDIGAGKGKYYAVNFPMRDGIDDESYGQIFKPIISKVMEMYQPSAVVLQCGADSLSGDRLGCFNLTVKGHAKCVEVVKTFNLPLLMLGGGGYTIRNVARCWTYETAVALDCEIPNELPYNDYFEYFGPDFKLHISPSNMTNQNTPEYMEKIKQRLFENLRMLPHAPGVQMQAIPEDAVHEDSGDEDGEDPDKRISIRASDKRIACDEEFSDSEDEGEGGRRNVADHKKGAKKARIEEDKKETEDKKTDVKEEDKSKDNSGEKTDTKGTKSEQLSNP
Outline: (§2)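 Run by a contract lab. Compound incubated with HDAC enzyme, HDAC substrate, BSA and HDAC buffer, in duplicate, at 37 °C for 30 min. Quenched with HDAC developer, then 15 min at room temperature. Percent activity = (F−Fb)/(Ft−Fb), using blank and solvent-control wells. IC50 from curve fitting.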

Homo sapiens = species: Homo sapiens; assay: Inhibition of class 1 HDAC in human MDA-MB-231 cells assessed as hyperacetylation of histone H3 (Lys9/14) measured at 8 hrs post treatment by immunoblot analysis; type: cell-based
Outline: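 Cells in DMEM/10% FBS; 4 × 10^5 cells seeded in 60-mm dishes overnight, then treated for 8 h with 0–10 μM (final) compound or vehicle (1% EtOH). Whole-cell lysates loaded at equal protein (BCA), run on SDS-PAGE, blotted to PVDF and probed with anti-acetyl histone H3 (Lys9/14); β-actin also probed. Chemiluminescent detection.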

[1] = molecular target: T1, Polyamine deacetylase HDAC10 (Homo sapiens, UniProt Q969S8); assay: Inhibition of N-terminal GST-tagged/C-terminal His-tagged human HDAC10 (1 to 481 residues) expressed in baculovirus infected Sf9 insect cells using BPS HDAC substrate 3 after 30 mins by fluorescence assay
T1 sequence (Q969S8 whole entry): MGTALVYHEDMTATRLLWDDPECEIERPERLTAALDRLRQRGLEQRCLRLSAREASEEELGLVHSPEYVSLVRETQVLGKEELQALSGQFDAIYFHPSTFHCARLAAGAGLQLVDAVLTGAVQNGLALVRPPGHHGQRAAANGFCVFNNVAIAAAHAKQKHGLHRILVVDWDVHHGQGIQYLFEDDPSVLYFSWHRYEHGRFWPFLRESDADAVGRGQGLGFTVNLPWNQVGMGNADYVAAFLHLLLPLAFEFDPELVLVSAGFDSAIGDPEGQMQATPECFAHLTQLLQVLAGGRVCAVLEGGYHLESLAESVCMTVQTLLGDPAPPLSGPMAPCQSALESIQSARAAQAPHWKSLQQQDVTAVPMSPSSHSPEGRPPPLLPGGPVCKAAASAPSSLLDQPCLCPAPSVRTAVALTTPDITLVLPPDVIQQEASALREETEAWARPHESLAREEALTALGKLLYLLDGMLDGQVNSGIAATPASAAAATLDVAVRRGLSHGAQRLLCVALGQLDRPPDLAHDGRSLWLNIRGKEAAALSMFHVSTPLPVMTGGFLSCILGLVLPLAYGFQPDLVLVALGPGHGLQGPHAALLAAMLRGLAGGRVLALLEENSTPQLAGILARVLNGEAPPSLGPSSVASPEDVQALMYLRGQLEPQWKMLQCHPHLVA
Outline: as §2, with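 “temperature. Fluorescence read at ex 360/em 460 nm.” for “temperature.”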

Histone deacetylase 8 = molecular target: T2, Histone deacetylase 8 (Homo sapiens, UniProt Q9BY41); assay: Inhibition of full length C-terminal His-tagged human HDAC8 expressed in baculovirus infected Sf9 insect cells using BPS HDAC class 2a substrate after 30 mins by fluorescence assay; outline: as §2
T2 sequence (Q9BY41 whole entry): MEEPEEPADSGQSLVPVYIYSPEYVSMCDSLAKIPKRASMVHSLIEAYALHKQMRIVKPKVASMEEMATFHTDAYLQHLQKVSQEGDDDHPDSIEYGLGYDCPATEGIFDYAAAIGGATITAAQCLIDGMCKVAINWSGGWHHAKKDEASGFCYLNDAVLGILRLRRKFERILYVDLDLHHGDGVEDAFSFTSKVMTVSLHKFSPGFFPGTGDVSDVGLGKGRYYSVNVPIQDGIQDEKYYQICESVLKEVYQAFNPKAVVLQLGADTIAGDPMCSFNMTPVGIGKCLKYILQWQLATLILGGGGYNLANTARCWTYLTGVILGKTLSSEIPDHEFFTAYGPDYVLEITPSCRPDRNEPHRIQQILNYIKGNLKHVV

[2] = molecular target: Histone deacetylase 3/Nuclear receptor corepressor 2 (HDAC3/NCoR2) (Homo sapiens, UniProt O15379); assay: Inhibition of full length human C-terminal His-tagged HDAC3/N-terminal GST-tagged NCOR2 (395 to 489 residues) expressed in baculovirus infected Sf9 insect cells using BPS HDAC substrate 3 after 30 mins by fluorescence assay
Chain of Histone deacetylase 3/Nuclear receptor corepressor 2 (HDAC3/NCoR2) (O15379 whole entry, the tested form may be a part): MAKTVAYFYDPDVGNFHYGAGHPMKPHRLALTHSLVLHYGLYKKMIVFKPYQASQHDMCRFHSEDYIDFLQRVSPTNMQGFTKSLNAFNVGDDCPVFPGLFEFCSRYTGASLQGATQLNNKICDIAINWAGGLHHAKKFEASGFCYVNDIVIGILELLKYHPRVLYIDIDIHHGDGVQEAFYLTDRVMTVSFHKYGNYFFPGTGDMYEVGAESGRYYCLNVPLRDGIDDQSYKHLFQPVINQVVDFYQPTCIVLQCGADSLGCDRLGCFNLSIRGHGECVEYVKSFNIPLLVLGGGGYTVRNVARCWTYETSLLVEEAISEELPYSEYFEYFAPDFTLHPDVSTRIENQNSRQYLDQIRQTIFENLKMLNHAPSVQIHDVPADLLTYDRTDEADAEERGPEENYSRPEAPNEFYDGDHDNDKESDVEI
Chain of Histone deacetylase 3/Nuclear receptor corepressor 2 (HDAC3/NCoR2) (Q9Y618 whole entry, further chain, the tested form may be a part): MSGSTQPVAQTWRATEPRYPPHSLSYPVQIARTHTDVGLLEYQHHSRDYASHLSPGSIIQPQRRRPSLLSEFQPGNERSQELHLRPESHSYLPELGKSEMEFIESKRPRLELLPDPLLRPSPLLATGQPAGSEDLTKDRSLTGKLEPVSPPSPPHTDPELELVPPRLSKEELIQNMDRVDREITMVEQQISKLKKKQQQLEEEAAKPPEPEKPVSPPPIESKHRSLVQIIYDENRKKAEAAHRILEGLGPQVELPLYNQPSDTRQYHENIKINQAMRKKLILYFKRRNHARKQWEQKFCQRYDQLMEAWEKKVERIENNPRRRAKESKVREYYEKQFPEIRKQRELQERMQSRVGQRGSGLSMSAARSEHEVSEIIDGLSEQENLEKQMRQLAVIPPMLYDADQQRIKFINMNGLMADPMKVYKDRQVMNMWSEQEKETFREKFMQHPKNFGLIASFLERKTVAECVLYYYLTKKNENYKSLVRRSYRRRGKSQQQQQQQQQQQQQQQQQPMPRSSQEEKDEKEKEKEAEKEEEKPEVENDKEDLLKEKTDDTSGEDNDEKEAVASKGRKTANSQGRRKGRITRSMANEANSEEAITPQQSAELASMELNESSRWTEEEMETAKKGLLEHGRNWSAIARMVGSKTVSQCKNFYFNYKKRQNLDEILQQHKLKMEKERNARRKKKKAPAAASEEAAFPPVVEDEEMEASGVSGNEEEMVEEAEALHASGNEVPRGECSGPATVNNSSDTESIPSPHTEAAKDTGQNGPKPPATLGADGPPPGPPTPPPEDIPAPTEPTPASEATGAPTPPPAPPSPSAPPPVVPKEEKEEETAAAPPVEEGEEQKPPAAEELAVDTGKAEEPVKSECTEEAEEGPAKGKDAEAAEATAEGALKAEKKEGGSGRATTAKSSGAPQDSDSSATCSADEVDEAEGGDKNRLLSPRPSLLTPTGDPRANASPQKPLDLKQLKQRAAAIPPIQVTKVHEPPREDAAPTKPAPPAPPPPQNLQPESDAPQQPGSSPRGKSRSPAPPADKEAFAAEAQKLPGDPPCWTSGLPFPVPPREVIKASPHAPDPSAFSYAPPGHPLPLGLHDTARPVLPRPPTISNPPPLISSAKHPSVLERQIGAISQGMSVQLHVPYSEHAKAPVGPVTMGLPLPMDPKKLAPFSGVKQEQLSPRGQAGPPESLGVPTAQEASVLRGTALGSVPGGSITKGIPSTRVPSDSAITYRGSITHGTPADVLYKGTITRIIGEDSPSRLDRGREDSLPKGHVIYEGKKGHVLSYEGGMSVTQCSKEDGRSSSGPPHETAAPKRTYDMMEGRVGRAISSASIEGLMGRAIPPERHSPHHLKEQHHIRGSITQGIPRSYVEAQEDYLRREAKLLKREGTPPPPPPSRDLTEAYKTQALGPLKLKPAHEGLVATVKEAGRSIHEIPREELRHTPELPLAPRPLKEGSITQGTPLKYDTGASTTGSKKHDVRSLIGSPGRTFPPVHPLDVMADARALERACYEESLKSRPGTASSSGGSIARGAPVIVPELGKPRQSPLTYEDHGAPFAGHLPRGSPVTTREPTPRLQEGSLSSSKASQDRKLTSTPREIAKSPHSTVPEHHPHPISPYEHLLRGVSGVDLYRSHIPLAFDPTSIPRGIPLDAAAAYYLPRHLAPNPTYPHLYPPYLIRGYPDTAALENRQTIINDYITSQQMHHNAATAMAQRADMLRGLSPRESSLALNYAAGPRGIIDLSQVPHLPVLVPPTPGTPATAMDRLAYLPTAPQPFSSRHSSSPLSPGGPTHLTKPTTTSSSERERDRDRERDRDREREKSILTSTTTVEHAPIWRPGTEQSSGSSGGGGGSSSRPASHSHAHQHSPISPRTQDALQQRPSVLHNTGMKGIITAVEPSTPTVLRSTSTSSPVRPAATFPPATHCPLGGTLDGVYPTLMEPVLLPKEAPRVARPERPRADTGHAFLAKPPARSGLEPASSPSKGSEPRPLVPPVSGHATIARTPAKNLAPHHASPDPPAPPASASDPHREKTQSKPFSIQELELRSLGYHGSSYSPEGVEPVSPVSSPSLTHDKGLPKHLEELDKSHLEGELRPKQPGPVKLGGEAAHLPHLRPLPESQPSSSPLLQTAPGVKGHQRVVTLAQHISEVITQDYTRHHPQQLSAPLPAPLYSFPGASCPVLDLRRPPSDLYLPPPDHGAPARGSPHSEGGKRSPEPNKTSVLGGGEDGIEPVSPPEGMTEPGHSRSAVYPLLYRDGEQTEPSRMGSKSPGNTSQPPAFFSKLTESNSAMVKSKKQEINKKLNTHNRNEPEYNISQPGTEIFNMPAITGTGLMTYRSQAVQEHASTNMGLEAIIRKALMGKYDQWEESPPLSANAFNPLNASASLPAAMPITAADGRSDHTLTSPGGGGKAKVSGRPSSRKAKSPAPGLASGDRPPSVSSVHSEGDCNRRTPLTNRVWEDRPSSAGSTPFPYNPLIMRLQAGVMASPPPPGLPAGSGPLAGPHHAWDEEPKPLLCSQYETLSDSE
Outline: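 Run by a contract lab. Compound incubated with HDAC enzyme, substrate, bovine serum albumin and HDAC buffer in duplicate for 30 min at 37 °C. Activity taken as (F−Fb)/(Ft−Fb) against blank and solvent control wells; IC50 from curve fitting.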

MDA-MB-231 = assay: Cytotoxicity against human MDA-MB-231 cells assessed as reduction in cell viability after 48 hrs by MTT assay; type: functional, cell-based; settings: MDA-MB-231, 48 h; outline: as §1

SMILES	pIC50 (HCT-116)	pIC50 (Histone deacetylase 2)	inhibition (Homo sapiens)	pIC50 [1]	pIC50 (Histone deacetylase 8)	pIC50 [2]	pIC50 (MDA-MB-231)
CC(C)[C@@H]1NC(=O)[C@]2(C)CSC(=N2)c2csc(n2)CNC(=O)C[C@@H](/C=C/CCSCCS)OC1=O	5.82	7.05	Dose-dependent effect	8.44	5.02	7.37	6.32
CC(C)[C@@H]1NC(=O)[C@]2(C)CSC(=N2)c2csc(n2)CNC(=O)C[C@@H](/C=C/CCC(=O)NO)OC1=O	5.48	7.16	Dose-dependent effect	7.68	5.46	7.54	6.30
